Test results as given in ChEMBL document CHEMBL5214995, “Orally Bioavailable Quinoxaline Inhibitors of 15-Prostaglandin Dehydrogenase (15-PGDH) Promote Tissue Repair and Regeneration” (J Med Chem, 2022).
Converted amounts (≈) assume the structure as drawn. Each block holds one molecule with its values, some of them ahead of it. The source made the active and inactive calls. The rule behind the calls is not given here.

How the values were obtained:
[1] = AUC in CD-1 mouse at 10 mg/kg,ip measured upto 1440 mins by LC-MS/MS analysis; assay type: ADME, organism-based; design: time < 1440 min, dose 10 mg/kg, route ip; details: in vivo; for AUC: mouse, 24 h
Summary of the method: (§1)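 Female CD1 mice were given a single 10 mg/kg IP dose. […] Plasma was extracted with methanol/0.15% formic acid containing N-benzylbenzamide internal standard and analysed by LC-MS/MS against spiked blank-plasma standards. Cmax and AUC were derived by noncompartmental analysis.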

[2] = Cmax in CD-1 mouse at 10 mg/kg,ip measured upto 1440 mins by LC-MS/MS analysis; assay type: ADME, organism-based; design: time < 1440 min, dose 10 mg/kg, route ip; details: in vivo; summary of the method: as §1
[3] = Aqueous solubility of the compound under shaking condition by LC-MS/MS analysis; assay type: physicochemical; details: buffer
[4] = test system: Mus musculus; assay: Protection against DSS-induced acute ulcerative colitis in […] mouse assessed as increase in colon length at 40 mg/kg,po measured after 12 days of administration; assay type: functional, organism-based; details: time 12.0 day
[5] = test system: Mus musculus; assay: Protection against DSS-induced acute ulcerative colitis in […] mouse assessed as increase in colon length at 10 mg/kg,ip measured from 8 to 12 days of administration; assay type: functional, organism-based; details: time 8-12 day
[6] = Cmax in CD-1 mouse at 5 mg/kg,iv measured upto 1440 mins by LC-MS/MS analysis; assay type: ADME, organism-based; design: dose 5 mg/kg, time < 1440 min, route iv; details: in vivo, 24 h
Summary of the method: (§2)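 Female CD1 mice received a single 10 mg/kg PO or 5 mg/kg IV dose in 10% DMSO, 25% PEG400, 1% Tween-80 and 64% D5W (pH 7.4). Groups of three were killed at 0–1440 min, with blood taken by cardiac puncture into ACD. Plasma was extracted into methanol with formic acid and internal standard, and drug was quantified by LC-MS/MS against spiked blank-plasma standards. Cmax and AUC came from noncompartmental analysis.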

[7] = test system: Mus musculus; assay: Protection against DSS-induced acute ulcerative colitis in […] mouse assessed as increase in body weight at 10 mg/kg,ip measured from 7 to 12 days of administration; assay type: functional, organism-based; details: time 7-12 day
[8] = test system: Mus musculus; assay: Protection against DSS-induced acute ulcerative colitis in […] mouse assessed as increase in body weight at 40 mg/kg,po measured upto 12 days of administration; assay type: functional, organism-based; details: time <= 12.0 day
[9] = Oral bioavailability in CD-1 mouse at 10 mg/kg measured upto 1440 mins by LC-MS/MS analysis; assay type: ADME, organism-based; details: in vivo, 24 h; summary of the method: as §2
[10] = Apparent permeability of the compound from basolateral to apical side in human Caco-2 cells measured upto 120 mins by LC-MS/MS analysis; assay type: ADME, cell-based; details: caco-2, 2 h
Summary of the method: (§3)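 Caco-2 cells were grown three weeks on 12-well Transwells in DMEM with 20% FBS and supplements, then washed in HBSS with Ca/Mg and 0.5% FBS. Monolayers were used only if TEER exceeded 800 Ωcm², and TEER was rechecked after the assay.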

[11] = AUC in CD-1 mouse at 5 mg/kg,iv measured upto 1440 mins by LC-MS/MS analysis; assay type: ADME, organism-based; design: dose 5 mg/kg, time < 1440 min, route iv; details: in vivo, 24 h; summary of the method: as §2
[12] = test system: Colon; assay: In vivo activation of PGE2 in C57BL/6J mouse colon tissue assessed as increase in PGE2 level at 5 mg/kg,ip measured after 3 hrs by ELISA; assay type: functional, organism-based
Summary of the method: (§4)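 Female C57bl/6J mice aged 8-9 weeks were dosed IP and euthanised 3 h later. Colon and lung were rinsed in ice-cold PBS with indomethacin (5.6 µg/ml), snap-frozen, pulverised, homogenised in cold PBS/indomethacin, sonicated on ice and centrifuged. PGE2 in the supernatant was measured by ELISA in triplicate and normalised to BCA protein as ng PGE2/mg protein.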

[13] = test system: Lung; assay: In vivo activation of PGE2 in C57BL/6J mouse lung tissue assessed as increase in PGE2 level at 2.5 mg/kg,ip measured after 3 hrs by ELISA; assay type: functional, organism-based; summary of the method: as §4
[14] = test system: Colon; assay: In vivo activation of PGE2 in C57BL/6J mouse colon tissue assessed as increase in PGE2 level at 2.5 mg/kg,ip measured after 3 hrs by ELISA; assay type: functional, organism-based; summary of the method: as §4
[15] = test system: Mus musculus; assay: […] activity against bone marrow transplanted mouse model assessed as increase in RBC repopulation at 10 mg/kg,ip bid measured by flow cytometry after 15 days post-transplant recovery period; assay type: functional, organism-based; details: Erythrocyte, time 15.0 day
[16] = test system: Colon; assay: animal or person; details: Mus musculus, C57BL/6J, po, 1.5 h, read-out: INH
[17] = Apparent permeability of the compound from apical to basolateral side in human Caco-2 cells measured upto 120 mins by LC-MS/MS analysis; assay type: ADME, cell-based; details: caco-2, 2 h; summary of the method: as §3
[18] = test system: Lung; assay: In vivo activation of PGE2 in C57BL/6J mouse lung tissue assessed as increase in PGE2 level at 5 mg/kg,ip measured after 3 hrs by ELISA; assay type: functional, organism-based; summary of the method: as §4
[19] = Cmax in CD-1 mouse at 10 mg/kg,po measured upto 1440 mins by LC-MS/MS analysis; assay type: ADME, organism-based; design: dose 10 mg/kg, time < 1440 min, route po; details: in vivo, 24 h; summary of the method: as §2
[20] = test system: Mus musculus; assay: Protection against DSS-induced acute ulcerative colitis in […] mouse assessed as decrease in cryptitis score at 40 mg/kg,po measured after 12 days of administration; assay type: functional, organism-based; details: time 12.0 day
[21] = test system: Mus musculus; assay: […] activity against bone marrow transplanted mouse model assessed as increase in total WBC repopulation at 10 mg/kg,ip bid measured by flow cytometry after 15 days post-transplant recovery period; assay type: functional, organism-based; details: time 15.0 day
[22] = AUC in CD-1 mouse at 10 mg/kg,po measured upto 1440 mins by LC-MS/MS analysis; assay type: ADME, organism-based; design: time < 1440 min, dose 10 mg/kg, route po; details: in vivo, 24 h; summary of the method: as §2
[23] = test system: Colon; assay: animal or person; details: Mus musculus, C57BL/6J, po, 0.5 h, read-out: INH
[24] = test system: Mus musculus; assay: Protection against DSS-induced acute ulcerative colitis in […] mouse assessed as decrease in cryptitis score at 10 mg/kg,ip measured after 12 days of administration; assay type: functional, organism-based; details: time 12.0 day

Structure (SMILES): O=C(c1ccc2ncc(-c3ccc4cnccc4c3)nc2c1)N1CCCCC1
solubility thermodynamic [3]: 14 µg/mL (≈ 38 µM)

Structure (SMILES): Cn1ccc2cc(-c3cnc4ccc(C(=O)N5CCCCC5)cc4n3)ccc2c1=O
Activity [4]: Active
Activity [5]: Active
Cmax [6]: 3000 ng/mL
Activity [7]: Active
Activity [8]: Active
F [9]: 63%
Papp [10]: 34 10^-6 cm/s
AUC [11]: 205 µg·min/mL
Activity [12]: Active
Activity [13]: Active
Activity [14]: Active
Activity [15]: Active
inhibition in vivo at 20 mg/kg [16]: > 80%
Papp [17]: 45 10^-6 cm/s
Activity [18]: Active
Cmax [19]: 950 ng/mL
Activity [20]: Active
Activity [21]: Active
AUC [1]: 517 µg·min/mL
Cmax ([2]; mouse, 24 h): 6400 ng/mL
solubility thermodynamic [3]: 56 µg/mL (≈ 141 µM)
AUC [22]: 256 µg·min/mL
inhibition in vivo at 20 mg/kg [23]: > 90%
Activity [24]: Active

Structure (SMILES): Cl.Nc1ncc(-c2cnc3ccc(C(=O)N4CCCCC4)cc3n2)cc1Cl
Activity [12]: Active
Activity [18]: Active
AUC at 24 h ([1]; CD-1, mouse): 2870 ng·h/mL
Cmax ([2]; CD-1, mouse, read-out: Cmax): 3000 ng/mL

More lines, now with the values ahead:

AUC [1]: 270 µg·min/mL
Cmax ([2]; mouse, 24 h): 7400 ng/mL
solubility thermodynamic [3]: 4 µg/mL (≈ 10.4 µM)
Structure (SMILES): O=C(c1ccc2ncc(-c3ccc4c(=O)[nH]ccc4c3)nc2c1)N1CCCCC1

solubility thermodynamic [3]: 55 µg/mL (≈ 149 µM)
Structure (SMILES): O=C(c1ccc2ncc(-c3ccc4ncccc4c3)nc2c1)N1CCCCC1
